Assay outcomes deposited in PubChem BioAssay by Johns Hopkins Ion Channel Center.
The list is not random: actives were taken first. Their share in the collection is about 3.7%.
KCNK3 inh – human KCNK3 channel inhibition, primary screen | B-score at 10 µM | O14649 | 340,000 compounds, 0.84% hits | CHO-KCNK3 thallium flux, FluxOR fluorescence; hits give low values | AID 602410;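 active = B-score under library mean minus 4 SD, starting fluorescence ratio at most library mean plus 5 SD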;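 note: more negative B-score means stronger inhibition of thallium flux through KCNK3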
KCNQ1 pot – human KCNQ1 channel potentiation or activation | P51787 | 310,000 compounds, 0.35% hits | B-score at 10 µM | CHO-K1 KCNQ1, thallium flux FluxOR fluorescence; hits give high values;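 active = fluorescence ratio B-score, a plate-corrected score, at least three library SD, with initial intensity B-score within 5 SD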
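Assay system: CHO-K1 cells stably expressing KCNQ1; Medium: assay buffer with matched DMSO; Also added: K+/Tl+ depolarizing stimulus; Dosing: single dose; Timing: dye 90 min, compound 20 min, room temperature; Measured by: kinetic FluxOR thallium fluorescence, 10-s 1-Hz baseline, 110-s post-stimulus read; Read-out: peak-minus-minimum fluorescence over initial fluorescence, negative-control normalized, B-scored.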
KCNK9 block – human KCNK9 channel inhibition; AID 488922; HEK293 KCNK9, FluxOR thallium flux fluorescence; hits give low values; B-score at 10 µM; Q9NPC2; 310,000 compounds, 1.2% hits;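 active = ratio B-score over 3 SD below the library mean, with starting fluorescence within 5 SD of its mean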;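 note: negative B-score means less thallium flux so channel inhibition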
Target sequence (Q9NPC2 whole entry, looked up): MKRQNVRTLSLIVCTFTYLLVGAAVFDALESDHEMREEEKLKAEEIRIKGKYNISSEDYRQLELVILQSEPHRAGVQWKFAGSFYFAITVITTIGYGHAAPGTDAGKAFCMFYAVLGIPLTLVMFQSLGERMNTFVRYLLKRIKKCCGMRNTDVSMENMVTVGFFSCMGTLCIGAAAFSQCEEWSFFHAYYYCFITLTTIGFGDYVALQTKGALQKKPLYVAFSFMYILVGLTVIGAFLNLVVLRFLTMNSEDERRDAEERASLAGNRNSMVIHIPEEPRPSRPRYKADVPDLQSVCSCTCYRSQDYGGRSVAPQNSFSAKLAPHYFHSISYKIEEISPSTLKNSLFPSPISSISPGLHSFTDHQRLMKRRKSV
Kir21 inh – inhibitors of mouse Kir2.1 inward-rectifier potassium channel. B-score at 10 µM. 310,000 compounds, 0.85% hits. HEK293-Kir2.1, FluxOR thallium flux fluorescence; hits give low values. AID 1672. P35561;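 active = fluorescence ratio B-score at or below minus 3 SD of library scores, with starting-brightness B-score within 2 SD, cut at about -4.2 in these data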;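 note: channel flux triggered by added potassium and thallium sulfate stimulus; B-score of peak minus minimum fluorescence over baseline after thallium stimulus; more negative B-score means stronger Kir2.1 block with less thallium influx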
KCNQ1 inh – inhibitors of human KCNQ1 potassium channel; CHO-K1 KCNQ1, FluxOR thallium flux fluorescence; hits give high values; B-score at 10 µM; 310,000 compounds, 1.3% hits; AID 2642;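 active = compounds whose thallium flux B-score, printed positive for inhibition, exceeds three library SD while starting fluorescence stays within three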;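 note: channel opened by potassium depolarization with thallium stimulus after 20 min compound exposure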
hERG protect – compounds protecting human hERG from proarrhythmic drug block | 310,000 compounds, 0.51% hits | activation (rescue from dofetilide block), less the hit threshold, % at 10 µM | AID 1511 | Q12809 | CHO-hERG, FluxOR thallium flux, dofetilide IC70 present;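 active = activation above the mean of controls blocked by dofetilide plus 5 SD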;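 note: thallium influx through hERG after potassium depolarization seen as dye fluorescence rise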
KCNK3 confirm – confirmation of human KCNK3 two-pore domain potassium channel inhibitors. shares compounds with KCNK3 inh. ratio percent of control, % at 10 µM. 2,400 compounds, 99% hits. CHO-KCNK3 thallium flux, FluxOR fluorescence; 0% buffer, 100% carvedilol maximal block. AID 651638;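 active = ratio percent of control, averaged over triplicates, above buffer control mean plus 5 SD, cut at about 64% in these data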;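 note: ratio is the fluorescence rise from min to max over baseline after thallium stimulus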
KCNK3 noninduced – counter-screen for KCNK3 inhibitors: effect in non-induced cells. shares compounds with KCNK3 inh. non-induced KCNK3 parental cells, FluxOR thallium flux; hits give low values. thallium flux ratio (lower = more inhibition) at 10 µM. 2,400 compounds, 40% hits. AID 651747;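 active = thallium flux ratio, averaged over three wells, more than 5 SD below the buffer control mean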;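 note: host cells are CHO cells without KCNK3 induction; ratio is peak minus trough fluorescence over baseline then normalized to buffer controls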
* = called active by the depositor; i = inactive; · = no result given.

SMILES	KCNK3 inh	KCNQ1 pot	KCNK9 block	Kir21 inh	KCNQ1 inh	hERG protect	KCNK3 confirm	KCNK3 noninduced
Cc1oc2ccc(NS(=O)(=O)c3cccc4cccnc34)cc2c1C(=O)OC(C)C	i	i	i	-0.25	i	-5	·	·
CCOC(=O)/C(=N\Nc1ccccc1Cl)N1CC(C)OC(C)C1 (stereo not drawn)	i	i	i	-0.36	i	-17	·	·
COc1cccc(C(=O)OCC(=O)N2CCc3ccccc3C2)c1	i	·	·	·	·	·	·	·
CCOc1ccc(/C=C/C(O)=C2/C(=O)N(C)C3(C)CC2c2ccccc2O3)cc1OC (stereo not drawn)	-9.9*	i	i	-0.94	i	-11	88*	i
CCCc1cc(NCCCn2ccnc2)n2nc(C)c(-c3ccccc3)c2n1	-8.8*	i	i	-5.8	i	-22	109*	0.15*
Cc1[nH]c2ccccc2c1SCCNC(=O)c1ccc(Br)o1	-9*	i	i	-1.5	i	-18	97*	i
NS(=O)(=O)c1ccc(CCNC(=O)CCC(=O)c2cccs2)cc1	i	·	·	·	·	·	·	·
O=C(NCCCN1CCOCC1)c1cc(-c2ccc(Cl)s2)nc2ccccc12	i	i	i	1.1	i	-11	·	·
CCOc1ccc(-c2cccc(NC(=O)c3ccc(Br)o3)c2)nn1	-12*	i	i	2	i	-4	98*	i
O=C(Nc1nc(-c2ccc3c(c2)OCO3)cs1)C1COc2ccccc2O1 (stereo not drawn)	-11*	i	i	0.01	i	-15	109*	i
COc1ccc(OC)c(NC(=O)Cc2coc3ccc(C)cc23)c1	i	i	i	0.21	i	-6	·	·
CCOC(=O)c1ccccc1NC(=O)C(C)Oc1ccccc1 (stereo not drawn)	-10*	i	i	-1.8	i	-9	78*	i
Cc1cc(F)ccc1S(=O)(=O)NCC(c1ccc2c(c1)OCO2)N1CCOCC1 (stereo not drawn)	-11*	i	i	0.2	i	-15	70*	i
Cc1nn(C(C)(C)C)c(OC(=O)C2CCCC2)c1S(=O)(=O)c1ccccc1	-9.9*	i	i	-1.6	i	-5	90*	i
CCN(CC)S(=O)(=O)c1ccc(=O)n(CC(=O)N2CCCc3cc(C)ccc32)c1	i	·	·	·	·	·	·	·
CC1CC(Nc2ccccc2)c2ccccc2N1C(=O)c1ccco1 (stereo not drawn)	-13*	i	i	-3.2	i	-10	115*	i
O=C(O)CCNc1cc(N2CCN(C(=O)c3ccco3)CC2)c2noc3c2c1C(=O)c1ccccc1-3	i	i	i	-0.93	i	-18	·	·
CCc1cccc(CC)c1NC(=S)NCC(c1cccnc1)N(C)C (stereo not drawn)	i	i	i	0.07	i	-6	·	·
CSc1c(CC(=O)Nc2ccccc2C(F)(F)F)n(Cc2ccccc2)c2ccccc12	i	i	i	0.67	i	-14	·	·
COc1cc(OC)c(CN2CCCCCCC2)cc1Br	i	i	i	2	i	-1	·	·
COc1ccc(OC)c(/C=N/N(CCC#N)C2=NS(=O)(=O)c3ccccc32)c1	i	i	i	2.7	i	0	·	·
CCN(CC)S(=O)(=O)c1ccc(NC(=O)CO/N=C(\N)c2ccccc2)cc1	i	i	i	1	i	-17	·	·
COC(=O)C1=C(C)N=C2SC(C)C(=O)N2C1c1cccs1 (stereo not drawn)	-12*	i	i	0.77	i	-5	0	i
C/C(=N\Nc1cc(C)nc(-c2ccccc2O)n1)c1ccccc1O	-9.1*	i	i	-0.24	10*	-21	106*	i
Cc1cccc(C(=O)NCC(=O)OCCOc2ccccc2Cl)c1	-9.1*	i	i	-0.1	i	-17	86*	i
SMILES	KCNK3 inh	KCNQ1 pot	KCNK9 block	Kir21 inh	KCNQ1 inh	hERG protect	KCNK3 confirm	KCNK3 noninduced
COc1ccc(OC)c(C(=O)COC(=O)c2cc(C)oc2C)c1	-10*	i	i	1.5	i	-14	119*	i
Cc1cc(C)c2sc(N(CCN(C)C)C(=O)c3c(F)cccc3F)nc2c1	-9.1*	i	i	1.9	i	-11	116*	i
COc1ccc(OC)c(Nc2nc(-c3cccs3)cs2)c1	-9.1*	i	i	-0.05	i	1	90*	i
COCC1CCCN(C(=O)c2ccc3nc(Cc4cccc(Cl)c4)oc3c2)C1 (stereo not drawn)	-9.5*	i	i	-0.99	i	-6	96*	i
COc1ccccc1CNC(=O)c1sccc1-c1ccccc1	-10*	i	i	-6.6*	i	-7	103*	i
Cc1noc(C)c1COC(=O)C1CCN(S(=O)(=O)c2c(Cl)cccc2Cl)CC1	-9*	i	i	0.95	i	-11	114*	i
CN(C)/C=C\C(=C/C(=O)C(F)(F)F)Nc1ccccc1Oc1ccccc1	i	i	i	-0.23	i	-19	·	·
Cc1nnc(-c2ccc(N3CCOCC3)c([N+](=O)[O-])c2)o1	i	·	·	·	·	·	·	·
O=C(NCCSc1c[nH]c2ccccc12)c1ccco1	i	i	i	0.97	i	-4	·	·
CC(Cc1ccccc1)C(=O)Nc1ccc(Br)cc1 (stereo not drawn)	i	i	i	0.98	i	-17	·	·
Cc1onc(-c2ccc3c(c2)OCO3)c1-c1ccc2[nH]ccc2c1	-9.5*	i	i	-0.57	i	-21	95*	i
COc1ccc(CNS(=O)(=O)c2ccc(F)c(C(=O)Nc3ccccc3OC)c2)cc1	i	i	i	0.95	i	-3	·	·
CN(C)S(=O)(=O)c1cccc(NC(=O)C2Cc3ccccc3CN2C(=O)c2ccco2)c1 (stereo not drawn)	i	i	i	0.63	i	-13	·	·
COc1cc(/C=N/NS(=O)(=O)c2ccc(C)c([N+](=O)[O-])c2)ccc1O	i	i	i	-0.99	i	-8	·	·
CCCn1nc([N+](=O)[O-])c(C(C#N)c2nc3ccccc3s2)c(Cl)c1=O (stereo not drawn)	-8.8*	i	i	-3.1	14*	-23	133*	0.11*
C/C(=N\NC(=O)c1cc2c(s1)CCC(C)C2)c1ccncc1 (stereo not drawn)	i	i	i	-0.55	i	-4	·	·
CCOC(=O)CCCc1ccc(/C(C)=N/NC(N)=S)cc1	i	i	i	-0.79	i	-8	·	·
